Assay results taken from ChEMBL document CHEMBL1149666, “Novel 1-(azacyclyl)-3-arylsulfonyl-1H-pyrrolo[2,3-b]pyridines as 5-HT6 agonists and antagonists” (Bioorg Med Chem, 2007).

Columns and labels:
[1] = biological target: T1, 5-hydroxytryptamine receptor 6 (Homo sapiens, UniProt P50406); test: Displacement of [3H]LSD from cloned human 5HT6 expressed in HeLa cells; type: cell-based
How it was run: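 Radioligand binding used [3H]-LSD on human-cloned 5-HT6 receptors stably transfected in HeLa cells. Ki values were determined in triplicate.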

[2] = biological target: T1, 5-hydroxytryptamine receptor 6; test: Agonist activity at human 5HT6 expressed in HeLa cells assessed as intracellular cAMP level by radioimmunoassay; type: functional, cell-based
[3] = biological target: T1, 5-hydroxytryptamine receptor 6; test: Antagonist activity at human 5HT6 expressed in HeLa cells assessed as intracellular cAMP level by radioimmunoassay; type: functional, cell-based
How it was run: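 Stably transfected h5-HT6 HeLa cells were washed in Krebs buffer and preincubated 5 min at 37 °C in Krebs with 500 μM IBMX. Test compound was then added at 0.1–10000 nM for 10 min at 37 °C. The reaction was stopped with 0.5 M perchloric acid, and intracellular cAMP was measured by scintillation proximity RIA. IC50 and Imax were determined in triplicate.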

T1 sequence (P50406 whole entry): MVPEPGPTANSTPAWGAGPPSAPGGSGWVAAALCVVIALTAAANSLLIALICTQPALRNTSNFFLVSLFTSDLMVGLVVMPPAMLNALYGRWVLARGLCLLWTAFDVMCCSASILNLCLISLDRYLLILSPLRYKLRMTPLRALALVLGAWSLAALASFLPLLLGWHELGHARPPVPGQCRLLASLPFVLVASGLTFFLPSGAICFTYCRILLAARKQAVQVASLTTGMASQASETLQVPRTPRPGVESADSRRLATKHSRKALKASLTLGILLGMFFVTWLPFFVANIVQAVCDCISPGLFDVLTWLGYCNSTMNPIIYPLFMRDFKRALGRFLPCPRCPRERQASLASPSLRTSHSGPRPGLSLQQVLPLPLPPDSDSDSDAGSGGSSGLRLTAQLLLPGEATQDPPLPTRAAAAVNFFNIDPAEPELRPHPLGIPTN

CN1CCCC(n2cc(S(=O)(=O)c3cc(Cl)cc(Cl)c3)c3cccnc32)C1 (configuration not stated)
Ki [1]: 3.9 nM | EC50 [2]: 38.7 nM

O=S(=O)(c1cccc(Cl)c1)c1cn(C2CCCNC2)c2ncccc12 (configuration not stated)
Ki [1]: 1.3 nM | EC50 [2]: 30 nM

CCN1CCCC(n2cc(S(=O)(=O)c3ccc(Cl)s3)c3cccnc32)C1 (configuration not stated)
Ki [1]: 3.2 nM | EC50 [2]: 50 nM

O=S(=O)(c1ccccc1F)c1cn(C2CCNC2)c2ncccc12 (configuration not stated)
Ki [1]: 2 nM | %max [3]: 100% | IC50 [3]: 50 nM

CN1CCCC(n2cc(S(=O)(=O)c3ccc(Cl)cc3)c3cccnc32)C1 (configuration not stated)
Ki [1]: 11.5 nM | IC50 [3]: 28 nM | Imax [3]: 63%

O=S(=O)(c1ccc(C(F)(F)F)cc1)c1cn(C2CCCNC2)c2ncccc12 (configuration not stated)
Ki [1]: 12 nM | EC50 [2]: 414 nM

CCN1CCCC(n2cc(S(=O)(=O)c3ccccc3)c3cccnc32)C1 (configuration not stated)
Ki [1]: 3.6 nM | IC50 [3]: 26 nM | Imax [3]: 58%

CN1CCC(n2cc(S(=O)(=O)c3ccccc3)c3cccnc32)C1 (configuration not stated)
Ki [1]: 2.5 nM | EC50 [2]: 2030 nM

O=S(=O)(c1cn(C2CCNC2)c2ncccc12)c1cccc2cccnc12 (configuration not stated)
Ki [1]: 5.7 nM | %max [3]: 100% | IC50 [3]: 643 nM

O=S(=O)(c1ccc(Cl)cc1)c1cn(C2CCCNC2)c2ncccc12 (configuration not stated)
Ki [1]: 7.6 nM | IC50 [3]: 682 nM | Imax [3]: 76%

O=S(=O)(c1cn(C2CCCNC2)c2ncccc12)c1c(Cl)nc2sccn12 (configuration not stated)
Ki [1]: 0.7 nM | EC50 [2]: 66 nM

CCN1CCCC(n2cc(S(=O)(=O)c3c(Cl)nc4sccn34)c3cccnc32)C1 (configuration not stated)
Ki [1]: 0.7 nM | EC50 [2]: 34 nM

O=S(=O)(c1ccc(Cl)cc1)c1cn(C2CCNC2)c2ncccc12 (configuration not stated)
Ki [1]: 5.5 nM | %max [3]: 94% | IC50 [3]: 340 nM

O=S(=O)(c1cc(Cl)cc(Cl)c1)c1cn(C2CCCNC2)c2ncccc12 (configuration not stated)
Ki [1]: 6.1 nM | EC50 [2]: 297 nM

O=S(=O)(c1ccc(Cl)s1)c1cn(C2CCCNC2)c2ncccc12 (configuration not stated)
Ki [1]: 1.2 nM | EC50 [2]: 98 nM

O=S(=O)(c1cccc(Cl)c1)c1cn(C2CCNC2)c2ncccc12 (configuration not stated)
Ki [1]: 1.5 nM | EC50 [2]: 1680 nM

O=S(=O)(c1ccccc1)c1cn(C2CCCNC2)c2ncccc12 (configuration not stated)
Ki [1]: 4.9 nM | EC50 [2]: 47 nM

CN1CCC(n2cc(S(=O)(=O)c3ccc(Cl)cc3)c3cccnc32)C1 (configuration not stated)
Ki [1]: 4.2 nM | %max [3]: 98% | IC50 [3]: 95 nM

CCN1CCCC(n2cc(S(=O)(=O)c3cc(Cl)cc(Cl)c3)c3cccnc32)C1 (configuration not stated)
Ki [1]: 13.5 nM | EC50 [2]: 67 nM

CC(C)N1CCCC(n2cc(S(=O)(=O)c3c(Cl)nc4sccn34)c3cccnc32)C1 (configuration not stated)
Ki [1]: 1.7 nM | IC50 [3]: 8 nM

CN1CCC(n2cc(S(=O)(=O)c3cccc(Br)c3)c3cccnc32)C1 (configuration not stated)
Ki [1]: 0.9 nM | %max [3]: 98% | IC50 [3]: 23 nM

CC(C)N1CCCC(n2cc(S(=O)(=O)c3cccc(F)c3)c3cccnc32)C1 (configuration not stated)
Ki [1]: 3.4 nM | EC50 [2]: 172 nM

O=S(=O)(c1cccc(F)c1)c1cn(C2CCNC2)c2ncccc12 (configuration not stated)
Ki [1]: 2.7 nM | EC50 [2]: 278 nM

O=S(=O)(c1cccc(C(F)(F)F)c1)c1cn(C2CCNC2)c2ncccc12 (configuration not stated)
Ki [1]: 1.3 nM | EC50 [2]: 520 nM

CCN1CCCC(n2cc(S(=O)(=O)c3ccc(Cl)cc3)c3cccnc32)C1 (configuration not stated)
Ki [1]: 33.5 nM | IC50 [3]: 70 nM | Imax [3]: 71%

CC(C)N1CCCC(n2cc(S(=O)(=O)c3ccc(Cl)cc3)c3cccnc32)C1 (configuration not stated)
Ki [1]: 11.1 nM | IC50 [3]: 338 nM | Imax [3]: 74%

CCN1CCC(n2cc(S(=O)(=O)c3c(Cl)nc4sccn34)c3cccnc32)C1 (configuration not stated)
Ki [1]: 1.4 nM | IC50 [3]: 10 nM

CN1CCC(n2cc(S(=O)(=O)c3c(Cl)nc4sccn34)c3cccnc32)C1 (configuration not stated)
Ki [1]: 0.8 nM | IC50 [3]: 26 nM

O=S(=O)(c1cn(C2CCNC2)c2ncccc12)c1c(Cl)nc2sccn12 (configuration not stated)
EC50 [2]: 80 nM

CCN1CCC(n2cc(S(=O)(=O)c3cccc(F)c3)c3cccnc32)C1 (configuration not stated)
Ki [1]: 8.3 nM | %max [3]: 89% | IC50 [3]: 132 nM

O=S(=O)(c1cccc(Br)c1)c1cn(C2CCCNC2)c2ncccc12 (configuration not stated)
Ki [1]: 3.8 nM | EC50 [2]: 72 nM

CC(C)N1CCCC(n2cc(S(=O)(=O)c3cccc(Br)c3)c3cccnc32)C1 (configuration not stated)
Ki [1]: 9.4 nM | IC50 [3]: 492 nM | Imax [3]: 77%

O=S(=O)(c1cccc(F)c1)c1cn(C2CCCNC2)c2ncccc12 (configuration not stated)
Ki [1]: 2.4 nM | EC50 [2]: 67 nM

CCN1CCC(n2cc(S(=O)(=O)c3cccc(Cl)c3)c3cccnc32)C1 (configuration not stated)
Ki [1]: 3.3 nM | %max [3]: 93% | IC50 [3]: 120 nM

CN1CCC(n2cc(S(=O)(=O)c3ccccc3F)c3cccnc32)C1 (configuration not stated)
Ki [1]: 5.6 nM | %max [3]: 69% | IC50 [3]: 186 nM

O=S(=O)(c1ccc(F)cc1)c1cn(C2CCNC2)c2ncccc12 (configuration not stated)
Ki [1]: 8.5 nM | EC50 [2]: 1650 nM

O=S(=O)(c1ccc(Br)cc1)c1cn(C2CCNC2)c2ncccc12 (configuration not stated)
Ki [1]: 4.3 nM | %max [3]: 96% | IC50 [3]: 135 nM

CN1CCC(n2cc(S(=O)(=O)c3ccccc3Cl)c3cccnc32)C1 (configuration not stated)
Ki [1]: 2.2 nM | %max [3]: 91% | IC50 [3]: 91 nM

CN1CCCC(n2cc(S(=O)(=O)c3c(Cl)nc4sccn34)c3cccnc32)C1 (configuration not stated)
Ki [1]: 2 nM | EC50 [2]: 25 nM

O=S(=O)(c1cccc(Br)c1)c1cn(C2CCNC2)c2ncccc12 (configuration not stated)
Ki [1]: 1.3 nM | EC50 [2]: 35 nM

CCN1CCC(n2cc(S(=O)(=O)c3ccccc3)c3cccnc32)C1 (configuration not stated)
Ki [1]: 11 nM | %max [3]: 75% | IC50 [3]: 56 nM

CN1CCC(n2cc(S(=O)(=O)c3cccc(Cl)c3)c3cccnc32)C1 (configuration not stated)
Ki [1]: 1.5 nM | %max [3]: 85% | IC50 [3]: 142 nM

CN1CCCC(n2cc(S(=O)(=O)c3ccc(Cl)s3)c3cccnc32)C1 (configuration not stated)
Ki [1]: 1.9 nM | EC50 [2]: 71 nM

O=S(=O)(c1ccccc1F)c1cn(C2CCCNC2)c2ncccc12 (configuration not stated)
Ki [1]: 2 nM | IC50 [3]: 50 nM | Imax [3]: 100%

CN1CCC(n2cc(S(=O)(=O)c3ccc(F)cc3)c3cccnc32)C1 (configuration not stated)
Ki [1]: 5 nM | %max [3]: 85% | IC50 [3]: 213 nM

CN1CCCC(n2cc(S(=O)(=O)c3cccc(F)c3)c3cccnc32)C1 (configuration not stated)
Ki [1]: 4.7 nM | EC50 [2]: 306 nM

O=S(=O)(c1ccccc1Cl)c1cn(C2CCCNC2)c2ncccc12 (configuration not stated)
Ki [1]: 3.7 nM | EC50 [2]: 50 nM

O=S(=O)(c1cccc(C(F)(F)F)c1)c1cn(C2CCCNC2)c2ncccc12 (configuration not stated)
Ki [1]: 4.6 nM | EC50 [2]: 273 nM

CN1CCCC(n2cc(S(=O)(=O)c3cccc(C(F)(F)F)c3)c3cccnc32)C1 (configuration not stated)
Ki [1]: 2.1 nM | EC50 [2]: 49 nM
